Measured values from ChEMBL document CHEMBL3259629, “Discovery and optimization of piperidyl-1,2,3-triazole ureas as potent, selective, and in vivo-active inhibitors of α/β-hydrolase domain containing 6 (ABHD6)” (J Med Chem, 2013).
The source made the active and inactive calls. The rule behind the calls is not given here.

Legend:
[1] = target: T1, Fatty-acid amide hydrolase 1 (Mus musculus) (UniProt O08914); assay: Inhibition of mouse brain FAAH at 10 uM after 30 mins by FP-rhodamine ABPP-based SDS-PAGE analysis relative to control
T1 sequence (whole entry): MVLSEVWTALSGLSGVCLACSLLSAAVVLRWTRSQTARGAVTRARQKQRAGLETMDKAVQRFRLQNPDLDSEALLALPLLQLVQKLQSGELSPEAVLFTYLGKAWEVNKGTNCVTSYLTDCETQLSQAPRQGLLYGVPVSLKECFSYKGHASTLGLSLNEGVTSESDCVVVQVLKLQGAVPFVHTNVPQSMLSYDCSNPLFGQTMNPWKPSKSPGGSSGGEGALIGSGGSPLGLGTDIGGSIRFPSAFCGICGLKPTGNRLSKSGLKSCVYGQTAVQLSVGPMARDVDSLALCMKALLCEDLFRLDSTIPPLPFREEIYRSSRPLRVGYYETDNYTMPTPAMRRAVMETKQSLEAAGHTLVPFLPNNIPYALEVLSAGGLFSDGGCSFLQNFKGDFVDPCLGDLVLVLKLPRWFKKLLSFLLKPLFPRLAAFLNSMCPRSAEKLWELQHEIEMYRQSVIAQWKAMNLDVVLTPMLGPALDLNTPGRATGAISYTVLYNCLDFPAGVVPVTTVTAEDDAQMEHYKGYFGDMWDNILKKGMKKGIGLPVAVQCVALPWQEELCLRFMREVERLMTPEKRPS

[2] = target: T2, Monoacylglycerol lipase ABHD6 (Mus musculus) (UniProt Q8R2Y0); assay: Inhibition of ABHD6 in FP-rhodamine-labelled mouse brain membrane at 10 nM preincubated for 30 mins followed by FP-rhodamine labelling measured after 30 mins by gel-based competitive ABPP assay; assay type: tissue-based
T2 sequence (whole entry): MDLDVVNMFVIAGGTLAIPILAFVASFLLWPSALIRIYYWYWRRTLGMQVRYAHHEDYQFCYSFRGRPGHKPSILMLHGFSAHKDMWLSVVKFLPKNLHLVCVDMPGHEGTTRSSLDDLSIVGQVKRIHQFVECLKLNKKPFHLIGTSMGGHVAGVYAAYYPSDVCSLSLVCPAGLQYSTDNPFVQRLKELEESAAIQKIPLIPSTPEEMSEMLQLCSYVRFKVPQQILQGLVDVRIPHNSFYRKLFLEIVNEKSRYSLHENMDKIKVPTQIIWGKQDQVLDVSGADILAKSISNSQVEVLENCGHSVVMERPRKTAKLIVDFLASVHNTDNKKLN
Summary of the method: (§1)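 Mouse brain membrane proteome (1 mg/mL) preincubated with compound for 30 min at 37 °C, then labelled with FP-rhodamine or HT-01 (1 μM final) for 30 min at 37 °C. Quenched in SDS loading buffer, run on 10% SDS-PAGE and scanned for in-gel fluorescence. Bands assigned by gel migration.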

[3] = target: T3, Monoglyceride lipase (Mus musculus) (UniProt O35678); assay: Inhibition of MGLL in FP-rhodamine-labelled mouse brain membrane at 10 uM after 30 mins preincubated for 30 mins followed by HT-01 labelling measured after 30 mins by gel-based competitive ABPP assay; assay type: tissue-based
T3 sequence (whole entry): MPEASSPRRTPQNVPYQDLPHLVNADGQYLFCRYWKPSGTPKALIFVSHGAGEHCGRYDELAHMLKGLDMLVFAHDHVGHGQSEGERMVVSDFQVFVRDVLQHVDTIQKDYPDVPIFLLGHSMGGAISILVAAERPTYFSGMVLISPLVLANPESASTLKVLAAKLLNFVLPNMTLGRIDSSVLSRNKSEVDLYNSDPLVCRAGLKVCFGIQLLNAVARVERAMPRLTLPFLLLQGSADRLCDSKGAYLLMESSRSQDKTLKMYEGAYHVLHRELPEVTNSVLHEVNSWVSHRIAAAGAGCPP
Summary of the method: as §1

[4] = target: T4, Diacylglycerol lipase-beta (Mus musculus) (UniProt Q91WC9); assay: Inhibition of FP-rhodamine-labelled recombinant mouse DAGLbeta expressed in HEK293T cells at 10 uM preincubated for 30 mins followed by FP-rhodamine labelling measured after 30 mins by gel-based competitive ABPP assay; assay type: cell-based; conditions: HEK-293T
T4 sequence (whole entry): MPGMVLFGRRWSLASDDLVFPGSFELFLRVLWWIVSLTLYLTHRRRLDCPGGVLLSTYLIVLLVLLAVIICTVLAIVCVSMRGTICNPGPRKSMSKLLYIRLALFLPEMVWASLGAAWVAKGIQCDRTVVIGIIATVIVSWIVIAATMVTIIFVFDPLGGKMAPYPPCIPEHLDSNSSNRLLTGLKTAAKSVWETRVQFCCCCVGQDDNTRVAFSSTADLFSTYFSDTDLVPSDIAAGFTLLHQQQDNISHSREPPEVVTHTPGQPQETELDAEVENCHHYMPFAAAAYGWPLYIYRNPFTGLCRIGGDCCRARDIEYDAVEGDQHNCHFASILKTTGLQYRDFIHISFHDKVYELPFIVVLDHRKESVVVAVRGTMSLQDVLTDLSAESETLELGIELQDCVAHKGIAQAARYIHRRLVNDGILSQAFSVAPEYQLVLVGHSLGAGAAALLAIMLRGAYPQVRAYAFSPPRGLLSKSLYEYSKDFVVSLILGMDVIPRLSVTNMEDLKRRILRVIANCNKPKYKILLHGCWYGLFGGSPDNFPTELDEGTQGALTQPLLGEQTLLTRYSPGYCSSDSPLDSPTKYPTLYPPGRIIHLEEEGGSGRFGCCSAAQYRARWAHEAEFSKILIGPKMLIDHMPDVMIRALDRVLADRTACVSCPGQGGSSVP
Summary of the method: (§2)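 Mouse DAGLβ transiently overexpressed in HEK293T. Lysate diluted to 0.3 mg/mL in 50 mM HEPES pH 7.2, 100 mM NaCl, 5 mM CaCl₂, 0.1% Triton X-100, 10% DMSO. Compound preincubated 30 min at 37 °C, then 1 μM probe for 30 min at 37 °C, SDS-PAGE and in-gel fluorescence.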

[5] = target: T4, Diacylglycerol lipase-beta (Mus musculus); assay: Inhibition of FP-rhodamine-labelled recombinant mouse DAGLbeta expressed in HEK293T cells at 100 nM preincubated for 30 mins followed by FP-rhodamine labelling measured after 30 mins by gel-based competitive ABPP assay; assay type: cell-based; conditions: HEK-293T
Summary of the method: as §2

[6] = target: T2, Monoacylglycerol lipase ABHD6 (Mus musculus); assay: Inhibition of ABHD6 in FP-rhodamine-labelled mouse brain membrane at 0.01 uM after 30 mins preincubated for 30 mins followed by HT-01 labelling measured after 30 mins by gel-based competitive ABPP assay; assay type: tissue-based
Summary of the method: as §1

[7] = target: Acyl-protein thioesterase 1 (Mus musculus) (UniProt P97823); assay: Inhibition of FP-rhodamine-labelled recombinant mouse LYPLA1 at 10 uM preincubated for 30 mins followed by FP-rhodamine labelling measured after 30 mins by gel-based competitive ABPP assay
[8] = target: Acyl-protein thioesterase 2 (Mus musculus) (UniProt Q9WTL7); assay: Inhibition of FP-rhodamine-labelled recombinant mouse LYPLA2 at 10 uM preincubated for 30 mins followed by FP-rhodamine labelling measured after 30 mins by gel-based competitive ABPP assay
[9] = target: T4, Diacylglycerol lipase-beta (Mus musculus); assay: Inhibition of FP-rhodamine-labelled recombinant mouse DAGLbeta expressed in HEK293T cells at 1 uM preincubated for 30 mins followed by FP-rhodamine labelling measured after 30 mins by gel-based competitive ABPP assay; assay type: cell-based; conditions: HEK-293T
Summary of the method: as §2

[10] = target: T2, Monoacylglycerol lipase ABHD6 (Mus musculus); assay: Inhibition of ABHD6 in FP-rhodamine-labelled mouse brain membrane at 1 nM preincubated for 30 mins followed by FP-rhodamine labelling measured after 30 mins by gel-based competitive ABPP assay; assay type: tissue-based
Summary of the method: as §1

[11] = target: T1, Fatty-acid amide hydrolase 1 (Mus musculus); assay: Inhibition of FAAH in FP-rhodamine-labelled mouse brain membrane at 0.4 to 10 uM preincubated for 30 mins followed by FP-rhodamine labelling measured after 30 mins by gel-based competitive ABPP assay; assay type: tissue-based
Summary of the method: as §1

[12] = target: T2, Monoacylglycerol lipase ABHD6 (Mus musculus); assay: Inhibition of ABHD6 in HT-01-labelled mouse Neuro2a cell membrane at 0.003 to 0.6 uM preincubated for 30 mins followed by HT-01 labelling measured after 30 mins by gel-based competitive ABPP assay
Summary of the method: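 Neuro2A membrane proteome (1 mg/mL) preincubated with compound for 30 min at 37 °C, then labelled with HT-01 (1 μM, 30 min, 37 °C). SDS-PAGE and in-gel fluorescence scanning, with activity taken from integrated band intensity.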

[13] = target: T2, Monoacylglycerol lipase ABHD6 (Mus musculus); assay: Inhibition of ABHD6 in FP-rhodamine-labelled mouse brain membrane at 10 to 0.0032 uM preincubated for 30 mins followed by FP-rhodamine labelling measured after 30 mins by gel-based competitive ABPP assay; assay type: tissue-based
Summary of the method: as §1

[14] = target: T2, Monoacylglycerol lipase ABHD6 (Mus musculus); assay: Inhibition of ABHD6 in azide-rhodamine-labelled mouse Neuro2a cell membrane at 0.01 to 0.6 uM preincubated for 1 hr followed by azide-rhodamine labelling by SDS-PAGE-based in-gel fluorescence scanning assay
Summary of the method: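 Live Neuro2A cells (DMEM, 10% FBS) treated with compound for 1 hr at 37 °C, then lysed. The membrane proteome was conjugated to azide-rhodamine by click chemistry, resolved by SDS-PAGE and scanned for in-gel fluorescence.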

[15] = target: T3, Monoglyceride lipase (Mus musculus); assay: Inhibition of mouse brain MGLL at 10 uM after 30 mins by FP-rhodamine ABPP-based mass spectrometry relative to control

Acyl-protein thioesterase 2 (Mus musculus), sequence (Q9WTL7 whole entry): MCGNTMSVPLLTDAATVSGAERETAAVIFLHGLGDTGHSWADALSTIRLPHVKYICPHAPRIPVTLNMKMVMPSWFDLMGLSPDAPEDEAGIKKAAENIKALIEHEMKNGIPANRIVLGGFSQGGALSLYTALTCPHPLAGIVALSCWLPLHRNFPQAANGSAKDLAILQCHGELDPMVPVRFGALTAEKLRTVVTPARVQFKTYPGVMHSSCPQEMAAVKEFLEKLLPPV
Acyl-protein thioesterase 1 (Mus musculus), sequence (P97823 whole entry): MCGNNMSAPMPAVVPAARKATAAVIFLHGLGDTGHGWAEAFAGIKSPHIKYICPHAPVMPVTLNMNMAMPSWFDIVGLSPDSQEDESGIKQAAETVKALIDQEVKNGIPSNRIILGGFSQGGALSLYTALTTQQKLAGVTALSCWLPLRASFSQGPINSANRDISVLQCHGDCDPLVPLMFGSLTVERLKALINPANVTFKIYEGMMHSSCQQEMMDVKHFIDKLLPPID

SMILES	inhibition [1]	inhibition [2]	inhibition [3]	inhibition [4]	inhibition [5]	inhibition [6]	inhibition [7]	inhibition [8]	inhibition [9]	inhibition [10]	inhibition [11]	inhibition [12]	inhibition [13]	inhibition [14]	inhibition [15]
C#CCOCCCc1ccc(C2CCCCN2C(=O)n2cc(-c3ccc(-c4ccc(OC)cc4)cc3)nn2)cc1 (racemic)	–	–	–	–	–	–	–	–	–	–	Active	Active	Active	Active	–
O=C(O)c1cccc(-c2ccc(-c3cn(C(=O)N4CCCCC4CCc4ccccc4)nn3)cc2)c1 (racemic)	Active	94%	–	–	–	–	–	–	4%	33%	–	–	–	–	–
O=C(N1CCCCC1Cc1ccccc1)n1cc(-c2ccc(-c3cccc(CO)c3)cc2)nn1 (racemic)	–	91%	Active	91%	37%	Active	–	–	–	–	–	–	–	–	–
O=C(c1ccc(-c2ccc(-c3cn(C(=O)N4CCCCC4c4ccccc4)nn3)cc2)cc1)N1CCCCC1 (racemic)	–	94%	–	–	–	–	Active	Active	0%	35%	–	–	–	–	–
O=C(c1ccc(-c2ccc(-c3cn(C(=O)N4CCCCC4Cc4ccccc4)nn3)cc2)cc1)N1CCCCC1 (racemic)	–	79%	Active	58%	15%	Active	–	–	–	–	–	–	–	–	–
COc1ccccc1-c1ccc(-c2cn(C(=O)N3CCCCC3Cc3ccccc3)nn2)cc1 (racemic)	–	89%	Active	100%	66%	Active	–	–	–	–	–	–	–	–	Active

Other lines, results leading:

inhibition [1]	inhibition [2]	inhibition [3]	inhibition [4]	inhibition [5]	inhibition [6]	inhibition [7]	inhibition [8]	inhibition [9]	inhibition [10]	inhibition [11]	inhibition [12]	inhibition [13]	inhibition [14]	inhibition [15]	SMILES
Active	30%	Active	0%	0%	Active	–	–	–	–	–	–	–	–	–	COc1ccc(-c2ccc(-c3cn(C(=O)N4CCCCC4c4ccccc4)nn3)cc2)cc1 (racemic)
Active	98%	–	–	–	–	Active	Active	0%	38%	–	–	–	–	–	O=C(N1CCCCC1c1ccccc1)n1cc(-c2ccc(-c3ccccc3CO)cc2)nn1 (racemic)
Active	27%	–	–	–	–	Active	Active	0%	17%	–	–	–	–	–	NC(=O)c1ccc(-c2ccc(-c3cn(C(=O)N4CCCCC4c4ccccc4)nn3)cc2)cc1 (racemic)
Active	47%	–	–	–	–	Active	Active	0%	18%	–	–	–	–	–	O=C(N1CCCCC1c1ccccc1)n1cc(-c2ccc(-c3ccc(CO)cc3)cc2)nn1 (racemic)
Active	82%	Active	70%	14%	Active	–	–	–	–	–	–	–	–	Active	COc1ccccc1-c1ccc(-c2cn(C(=O)N3CCCCC3c3ccccc3)nn2)cc1 (racemic)
